This is an account of results in ChEMBL document CHEMBL1671756, “In vitro and in vivo antifungal susceptibilities of the Mucoralean fungus Cunninghamella” (2010).

What all share (format): functional, organism-based
In assay [1] the test system is Cunninghamella bertholletiae. Briefly: Antifungal activity against Cunninghamella bertholletiae UTHSC 06-1945 infected in neutropenic OF1 mouse assessed as decreased fungal load in kidney at 0.8 mg/kg, iv qd administered 1 day post infection measured after 4 to 5 days relative to untreated control. On the set-up: dose 0.8 mg/kg. In a few lines:
(§1)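 Neutropenic male OF1 mice (cyclophosphamide 200 mg/kg i.p. plus 5-fluorouracil 150 mg/kg i.v., day −1) were given 1 × 10⁴ CFU sporangiospores i.v. in 0.2 ml saline. Treatment from 24 h: 0.8 mg/kg i.v. or oral doses once daily; 10 mice per group. Killed at day 5 (day 4 if moribund). About half of brain, lungs and kidneys homogenized in saline; 10-fold dilutions plated on PDA for 24 h at 35°C; log₁₀ CFU/g tissue.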

Assay [2] concerns Cunninghamella bertholletiae. Nature of the assay: Antifungal activity against Cunninghamella bertholletiae UTHSC 03-2241 infected in neutropenic OF1 mouse assessed as increase in mouse survival rate at 0.8 mg/kg, iv qd administered 1 day after infection for 7 days relative to untreated control. On the set-up: dose 0.8 mg/kg. In a few lines: (§2)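 Male OF1 mice (~30 g) were made neutropenic with cyclophosphamide 200 mg/kg i.p. plus 5-fluorouracil 150 mg/kg i.v. 1 day before challenge. Challenge was 1 × 10⁴ CFU sporangiospores in 0.2 ml saline via the lateral tail vein. Mice got ceftazidime 5 mg/day s.c. on days 1–7. Dosing started 24 h post-challenge for 7 days. There were 10 mice/group, observed daily for 20 days. Kaplan-Meier analysis with log-rank test.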

For assay [3], the system named is Cunninghamella bertholletiae. Nature of the assay: Antifungal activity against Cunninghamella bertholletiae UTHSC 05-2275 infected in neutropenic OF1 mouse assessed as decreased fungal load in kidney at 0.8 mg/kg, iv qd administered 1 day post infection measured after 4 to 5 days relative to untreated control. On the set-up: dose 0.8 mg/kg. In a few lines:
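Neutropenic male OF1 mice (cyclophosphamide 200 mg/kg i.p. + 5-fluorouracil 150 mg/kg i.v., day −1) were infected i.v. with 1 × 10⁴ CFU. Ten mice per group were treated from day 1 and killed by CO₂ on day 5, or on day 4 if moribund. Half of each brain, lung and kidney was homogenized in 1 ml saline. Ten-fold dilutions were plated on PDA for 24 h at 35°C and counted as log₁₀ CFU/g.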

For assay [4], the system named is Cunninghamella bertholletiae. Briefly: Antifungal activity against Cunninghamella bertholletiae UTHSC 05-2275 infected in neutropenic OF1 mouse assessed as increase in mouse survival rate at 0.8 mg/kg, iv qd administered 1 day after infection for 7 days relative to untreated control. On the set-up: dose 0.8 mg/kg. In a few lines: as §2
In assay [5] the test system is Cunninghamella bertholletiae. Briefly: Antifungal activity against Cunninghamella bertholletiae UTHSC 04-2581 infected in neutropenic OF1 mouse assessed as decreased fungal load in kidney at 0.8 mg/kg, iv qd administered 1 day post infection measured after 4 to 5 days relative to untreated control. On the set-up: dose 0.8 mg/kg. In a few lines: as §1
Assay [6] concerns Cunninghamella bertholletiae. Briefly: Antifungal activity against Cunninghamella bertholletiae UTHSC 05-2275 infected in neutropenic OF1 mouse assessed as decreased fungal load in brain at 80 mg/kg, po qd administered 1 day post infection measured after 4 to 5 days relative to untreated control. Details: dose 80 mg/kg. A digest of the protocol:
as §1

Assay [7] deals with Cunninghamella bertholletiae. Nature of the assay: Antifungal activity against Cunninghamella bertholletiae UTSCH 05-2275 infected in diabetic OF1 mouse assessed as decreased fungal load in kidney at 80 mg/kg, po qd administered 1 day post infection measured after 4 to 5 days relative to untreated control. Details: dose 80 mg/kg. A digest of the protocol: (§3)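 Male OF1 mice (mean 30 g) made diabetic with a single i.p. dose of streptozocin 210 mg/kg; blood glucose >250 mg/dl at day 10 qualified. Ceftazidime 5 mg/day s.c. given on days 1–7. Challenge by lateral tail vein with 1 × 10⁵ CFU sporangiospores in 0.2 ml saline. Oral dosing once daily for 7 days, starting 1 day after challenge. Untreated controls. Ten mice per group.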

Assay [8] relates to Cunninghamella bertholletiae. Briefly: Antifungal activity against Cunninghamella bertholletiae UTSCH 05-2275 infected in diabetic OF1 mouse assessed as decreased fungal load in brain at 40 mg/kg, po qd administered 1 day post infection measured after 4 to 5 days relative to untreated control. Details: dose 40 mg/kg. In a few lines:
(§4)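 Diabetic male OF1 mice (streptozocin 210 mg/kg i.p.; glucose above 250 mg/dl) were challenged i.v. with 1 × 10⁵ CFU sporangiospores. Oral once-daily dosing from day 1 for 7 days; 10 mice per group. Killed at day 5 (day 4 if moribund). About half of each organ homogenized in saline; serial 10-fold dilutions plated on PDA for 24 h at 35°C; log₁₀ CFU/g tissue.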

Assay [9] deals with Cunninghamella bertholletiae. Briefly: Antifungal activity against Cunninghamella bertholletiae UTSCH 05-2275 infected in diabetic OF1 mouse assessed as decreased fungal load in brain at 60 mg/kg, po qd administered 1 day post infection measured after 4 to 5 days relative to untreated control. Details: dose 60 mg/kg. In a few lines:
as §4

For assay [10], the system named is Cunninghamella bertholletiae. Briefly: Antifungal activity against Cunninghamella bertholletiae UTSCH 05-2275 infected in diabetic OF1 mouse assessed as decreased fungal load in lung at 80 mg/kg, po qd administered 1 day post infection measured after 4 to 5 days relative to untreated control. Details: dose 80 mg/kg. A digest of the protocol:
as §3

The subject of assay [11] is Cunninghamella bertholletiae. Nature of the assay: Antifungal activity against Cunninghamella bertholletiae UTHSC 05-2275 infected in neutropenic OF1 mouse assessed as increase in mouse survival rate at 40 mg/kg, po qd administered 1 day after infection for 7 days relative to untreated control. Details: dose 40 mg/kg. A digest of the protocol: (§5)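 Male OF1 mice, about 30 g, made neutropenic with cyclophosphamide 200 mg/kg i.p. plus 5-fluorouracil 150 mg/kg i.v. 1 day before challenge. Infected i.v. via the lateral tail vein with 1 × 10⁴ CFU of hemacytometer-counted sporangiospores in 0.2 ml saline. Ceftazidime 5 mg/day s.c. on days 1–7. Oral treatment started 24 h after challenge; 10 mice per group; checked daily for 20 days; Kaplan-Meier mean survival time, log-rank test.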

The test system of assay [12] is Cunninghamella bertholletiae. Briefly: Antifungal activity against Cunninghamella bertholletiae UTSCH 05-2275 infected in diabetic OF1 mouse assessed as decreased fungal load in kidney at 60 mg/kg, po qd administered 1 day post infection measured after 4 to 5 days relative to untreated control. Details: dose 60 mg/kg. A digest of the protocol:
as §4

Assay [13] concerns Cunninghamella bertholletiae. Briefly: Antifungal activity against Cunninghamella bertholletiae UTHSC 05-2275 infected in neutropenic OF1 mouse assessed as decreased fungal load in brain at 60 mg/kg, po qd administered 1 day post infection measured after 4 to 5 days relative to untreated control. Details: dose 60 mg/kg. A digest of the protocol: as §1
The subject of assay [14] is Cunninghamella bertholletiae. Briefly: Antifungal activity against Cunninghamella bertholletiae UTHSC 04-2581 infected in neutropenic OF1 mouse assessed as increase in mouse survival rate at 60 mg/kg, po qd administered 1 day after infection for 7 days relative to untreated control. On the set-up: dose 60 mg/kg. In a few lines: as §5
Assay [15] has as its system Cunninghamella bertholletiae. Nature of the assay: Antifungal activity against Cunninghamella bertholletiae UTHSC 05-2275 infected in diabetic OF1 mouse assessed as increase in mouse survival rate at 80 mg/kg, po qd administered 1 day after infection for 7 days relative to untreated control. On the set-up: dose 80 mg/kg. In a few lines: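 Male OF1 mice made diabetic with streptozocin 210 mg/kg i.p.; blood glucose above 250 mg/dl at day 10 required. Infected i.v. via the tail vein with 1 × 10⁵ CFU sporangiospores in 0.2 ml saline. Ceftazidime 5 mg/day s.c. on days 1–7. Oral once-daily treatment from day 1 for 7 days; 10 mice per group; followed for 20 days; Kaplan-Meier mean survival time, log-rank test.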

For assay [16], the system named is Cunninghamella bertholletiae. Nature of the assay: Antifungal activity against Cunninghamella bertholletiae UTHSC 04-2581 infected in neutropenic OF1 mouse assessed as decreased fungal load in brain at 60 mg/kg, po qd administered 1 day post infection measured after 4 to 5 days relative to untreated control. Details: dose 60 mg/kg. In a few lines: as §1

Calls of active or inactive are those of the source. The calls are words filed in the database; no cut-off is given here.

With `C[C@@H]1[C@H](O)[C@@H](C)/C=C/C=C/C=C/C=C/C=C/C=C/C=C/[C@H](O[C@@H]2O[C@H](C)[C@@H](O)[C@H](N)[C@@H]2O)C[C@@H]2O[C@](O)(C[C@@H](O)C[C@@H](O)[C@H](O)CC[C@@H](O)C[C@@H](O)CC(=O)O[C@H]1C)C[C@H](O)[C@H]2C(=O)O` [AMPHOTERICIN B], the result in assay [1], in assay [2], in assay [3], in assay [4] and in [5] was Active.

Turning to `CC[C@@H]([C@H](C)O)n1ncn(-c2ccc(N3CCN(c4ccc(OC[C@@H]5CO[C@@](Cn6cncn6)(c6ccc(F)cc6F)C5)cc4)CC3)cc2)c1=O` [POSACONAZOLE], the result in assay [6], in [7], in assay [9], in [10], in [11] and in [12] was Active. The outcome in assay [13], in assay [14], in [15] and in assay [16] was Active. In addition, in assay [8], the result was inactive.
